Published values of several laboratories.
Each line is one published result; the experiments were not run side by side.
Effect on: metabolic stability

| Structure (SMILES) | species | matrix | concentration | pH | half-life |
| --- | --- | --- | --- | --- | --- |
| CCCCCCCCCCCCCCCCOCCCOP(=O)(O)CO[C@H](C)Cn1cnc2c(N)ncnc21.N | CD-1 mouse | liver microsomes | 3 µM | pH 7.4 | > 120 min |
| Cc1cnc(Nc2ccc(C(=O)NC3CCN(C(=O)COCCOCCOCC(=O)N4CCC(NC(=O)c5ccc(Nc6ncc(C)c(Nc7ccc(Cl)c(NS(=O)(=O)C(C)(C)C)c7)n6)cc5F)CC4)CC3)c(F)c2)nc1Nc1ccc(Cl)c(NS(=O)(=O)C(C)(C)C)c1 | mouse | liver microsomes | – | – | 33 min |
| Nc1ncnc2c1c(Oc1cc(Cl)ccn1)nn2C1CCC(F)(F)CC1 | mouse | liver microsomes | 1 µM | – | ~25 min |
| O=C(c1cc(-n2sc3ncccc3c2=O)ccc1Cl)N1CCOCC1 | mouse | liver microsomes | – | – | > 120 min |
| C=C1NC(=O)[C@H](C)N(O)C(=O)[C@H]([C@@H](O)C(N)=O)N(C)C(=O)[C@H](C)OC(=O)[C@@H]2C[C@H](C)CN2C1=O | mouse | liver microsomes | – | – | > 120 min |
| Nc1ncnc2c1c(Oc1cc(C(F)(F)F)ccn1)nn2C1CCC(F)(F)CC1 | mouse | liver microsomes | 1 µM | – | ~25 min |
| C[C@]12CC[C@H]3[C@@H](CCC4=CC(=O)CC[C@@]43C)[C@@H]1CC[C@@H]2O | mouse | liver microsomes | 1 µM | – | 2.1 min |
| CN1CCCCC1Cn1cc(C(=O)c2cc([N+](=O)[O-])ccc2I)c2ccccc21 (racemic) | mouse | liver microsomes | – | – | 10.6 min |
| C[C@H](Cn1cnc2c(N)ncnc21)OCP(=O)(O)OCCCOCCCCCCCCCCCCCCCC(F)(F)F.N | CD-1 mouse | liver microsomes | 3 µM | pH 7.4 | > 120 min |
| N=c1c2c(-c3ccccc3)c(-c3ccccc3)n(Cc3ccccc3)c2ncn1[C@H]1CC[C@H](O)CC1 | mouse | liver S9 | 1 µM | – | > 120 min |
| O=C(c1ccc(-n2sc3ncccc3c2=O)cc1)N1CCOCC1 | mouse | liver microsomes | – | – | > 120 min |
| Cc1cc(C)nc(Nc2ncc(C(=O)NCCc3c(C)[nH]c4ccccc34)cn2)c1 | CD-1 mouse | hepatocytes | 1 µM | – | 39 min |
| Cc1nc2c(=O)n(C)c(=O)nc-2n(C)n1 | mouse | liver microsomes | – | – | > 186 min |
